ChEMBL document CHEMBL1765005, “Small molecule antagonists of the urokinase (uPA): urokinase receptor (uPAR) interaction with high reported potencies show only weak effects in cell-based competition assays employing the native uPAR ligand” (Bioorg Med Chem, 2011)
Activity calls are given as the source filed them. The calls are words filed in the database; no cut-off is given here. Residues, ends and D or L forms follow the SMILES beside them.

Columns and labels:
Type in all cases: cell-based
[1] = target: T1, Urokinase-type plasminogen activator/surface receptor (Homo sapiens, UniProt P00749+Q03405); assay: Inhibition of [125I]-labelled urokinase-type plasminogen activator binding to uPAR in human DU-145 cells by radioligand competition binding assay
[2] = target: T1, Urokinase-type plasminogen activator/surface receptor; assay: Inhibition of high molecular weight fluorescent labelled urokinase-type plasminogen activator binding to uPAR in PMA-stimulated human U937 cells at 100 uM preincubated for 30 mins by flow cytometry; settings: U-937
Outline: (§1)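 U-937 cells were stimulated with 100 nM PMA (final) for 7–8 h at 37 °C, then resuspended at 1 × 10⁶ cells/mL in cold PBS (1 mM CaCl₂, MgCl₂) with 0.1% BSA, pH 7.4. Cells were pre-incubated with antagonist on ice for 30 min, then given 40 nM Alexa-488-HMW-uPA. After washing, cell fluorescence was read by dual-colour flow cytometry as % of the no-compound control; mean ± SD, n = 3.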

[3] = target: T1, Urokinase-type plasminogen activator/surface receptor; assay: Inhibition of high molecular weight fluorescent labelled urokinase-type plasminogen activator binding to uPAR in PMA-stimulated human U937 cells at 10 uM preincubated for 30 mins by flow cytometry; settings: U-937; outline: as §1
[4] = target: T1, Urokinase-type plasminogen activator/surface receptor; assay: Inhibition of high molecular weight fluorescent labelled urokinase-type plasminogen activator binding to uPAR in PMA-stimulated human U937 cells at 10 nM preincubated for 30 mins by flow cytometry; settings: U-937; outline: as §1
[5] = target: T1, Urokinase-type plasminogen activator/surface receptor; assay: Inhibition of high molecular weight fluorescent labelled urokinase-type plasminogen activator binding to uPAR in PMA-stimulated human U937 cells at 100 nM preincubated for 30 mins by flow cytometry; settings: U-937; outline: as §1

Row | IC50 [1] | inhibition [2] | inhibition [3] | inhibition [4] | inhibition [5] | Structure (SMILES)
1 | 0.8 nM | inactive | inactive |  |  | CC(=O)N[C@@H](Cc1c[nH]c2ccccc12)C(=O)Nc1cccc(-c2ccc(C(=O)N[C@@H](Cc3ccccc3)C(=O)O)cc2)c1
2 |  |  |  | 80% | 90% | N=C(N)NCCC[C@H](NC(=O)CNC(=O)[C@@H](N)CCC(=O)O)C(=O)CCl (HELM PEPTIDE1{E.G.R.[ClC[*:1]]}$$$$V2.0)
3 |  | 50% | 60% |  |  | C#CCNCC(=O)N(CC(=O)N(CC(N)=O)CC(=O)NC(c1ccc(OC)cc1)c1ccc(OC)cc1)c1ccc2ccccc2c1
